Data on 8 molecules can be found in ChEMBL document CHEMBL1817661, “Combining carbochips and mass spectrometry to study the donor specificity for the Neisseria meningitidis β1,3-N-acetylglucosaminyltransferase LgtA” (Bioorg Med Chem Lett, 2011).

Data set [1] has as its target T1, Beta 1,3 N-acetylglucosaminyltransferase (Neisseria meningitidis) (UniProt Q8KHG4).
T1 sequence (whole entry): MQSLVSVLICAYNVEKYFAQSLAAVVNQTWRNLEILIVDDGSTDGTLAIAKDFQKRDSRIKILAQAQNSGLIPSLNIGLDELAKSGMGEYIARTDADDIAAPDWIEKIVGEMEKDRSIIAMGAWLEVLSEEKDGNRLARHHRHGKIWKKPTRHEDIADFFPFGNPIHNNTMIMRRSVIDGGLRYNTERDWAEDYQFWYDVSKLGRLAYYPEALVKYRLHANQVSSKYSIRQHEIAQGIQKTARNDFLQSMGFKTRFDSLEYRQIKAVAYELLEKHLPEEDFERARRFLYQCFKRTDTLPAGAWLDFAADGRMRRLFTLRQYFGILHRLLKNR
The data set is described as follows: Activity of Neisseria meningitidis beta1,3-N-acetylglucosaminyltransferase LgtA assessed as enzyme catalyzed glycosylation using self-assembled monolayers having lactoside as acceptor at 2 mM after 5 to 120 mins by SAMDI MS assay. Summed up: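 Gold islands (2 mm) carry a monolayer of lactose (10% density) with tri(ethylene glycol) groups. Each donor analog (2 mM) is mixed with LgtA in assay buffer, applied to an island, and incubated in a humidified chamber at 30 °C. Times were 5, 10, 15, 20, 30, 40, 60 and 120 min. Arrays were rinsed with water and ethanol, matrix was applied, and relative glycosylation product was read by SAMDI MS.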

For data set [2], the target named is T1, Beta 1,3 N-acetylglucosaminyltransferase (Neisseria meningitidis). As to the kind of experiment: Ratio of Vmax to Km for Neisseria meningitidis beta1,3-N-acetylglucosaminyltransferase LgtA assessed as enzyme catalyzed glycosylation using lactose as substrate after 2 to 30 mins by SAMDI analysis. Summed up: (§1)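 Solution-phase reactions: LgtA with lactose azide acceptor (10 mM) and UDP-sugar donor at five concentrations (1–10 mM), 30 °C. Sets stopped at 12 time points. Aliquots mixed with copper bromide and DIPEA and immobilized on monolayer islands (20 min). Yield comes from product/substrate SAMDI peak intensities. Initial velocities are slopes of linear fits of yield vs time. Apparent Km and Vmax are taken from a reciprocal plot.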

Substrate in data set [3]: CC(=O)N[C@H]1[C@@H](OP(=O)(O)OP(=O)(O)OC[C@H]2O[C@@H](n3ccc(=O)[nH]c3=O)[C@H](O)[C@@H]2O)O[C@H](C)[C@@H](O)[C@@H]1O
As to the kind of experiment: (§2) Activity of Neisseria meningitidis beta1,3-N-acetylglucosaminyltransferase LgtA assessed as enzyme catalyzed glycosylation using lactose as substrate after 2 to 30 mins by SAMDI analysis. Summed up:
as §1

Substrate in data set [4]: CC(=O)N[C@H]1[C@@H](OP(=O)(O)OP(=O)(O)OC[C@H]2O[C@@H](n3ccc(=O)[nH]c3=O)[C@H](O)[C@@H]2O)O[C@H](C)[C@H](O)[C@@H]1O
Described as §2. Summed up:
as §1

Substrate in data set [5]: CC(=O)N[C@H]1[C@@H](OP(=O)(O)OP(=O)(O)OC[C@H]2O[C@@H](n3ccc(=O)[nH]c3=O)[C@H](O)[C@@H]2O)O[C@H](CO)C[C@@H]1O
Described as §2. Summed up: as §1

Substrate in data set [6]: CCC(=O)N[C@H]1[C@@H](OP(=O)(O)OP(=O)(O)OC[C@H]2O[C@@H](n3ccc(=O)[nH]c3=O)[C@H](O)[C@@H]2O)O[C@H](CO)[C@@H](O)[C@@H]1O
The description is as §2. In short, it runs like this: as §1

Activity calls are given as the source filed them. The calls are words filed in the database; no cut-off is given here.

Take `CC(=O)N[C@H]1[C@@H](OP(=O)(O)OP(=O)(O)OC[C@H]2O[C@@H](n3ccc(=O)[nH]c3=O)[C@H](O)[C@@H]2O)O[C@H](C)[C@@H](O)[C@@H]1O`: in data set [1], the result was Active. The Vmax/Km in data set [2] worked out at 0.259 min⁻¹.

On to `[N-]=[N+]=NCC(=O)N[C@H]1[C@@H](OP(=O)(O)OP(=O)(O)OC[C@H]2O[C@@H](n3ccc(=O)[nH]c3=O)[C@H](O)[C@@H]2O)O[C@H](CO)[C@@H](O)[C@@H]1O`, for which the result in data set [1] was inactive.

For the molecule `CC(=O)N[C@@H]1[C@H](OP(=O)(O)OP(=O)(O)OC[C@H]2O[C@@H](n3ccc(=O)[nH]c3=O)[C@H](O)[C@@H]2O)O[C@@H](CO)[C@H](O)[C@H]1O` (stereo in doubt; 8), in data set [2], the Vmax/Km amounted to 0.065 min⁻¹.

Consider `CC(=O)N[C@H]1[C@@H](OP(=O)(O)OP(=O)(O)OC[C@H]2O[C@@H](n3ccc(=O)[nH]c3=O)[C@H](O)[C@@H]2O)O[C@H](C)[C@H](O)[C@@H]1O`, for which, in data set [2], the Vmax/Km turned out to be 0.038 min⁻¹.

For the molecule `CC(=O)N[C@@H]1[C@H](OP(=O)(O)OP(=O)(O)OC[C@H]2O[C@@H](n3ccc(=O)[nH]c3=O)[C@H](O)[C@@H]2O)O[C@@H](CO)[C@H](O)[C@H]1O` (stereo in doubt; 1), in data set [2], the Vmax/Km came to 1.15 min⁻¹.

In the case of `CC(=O)N[C@H]1[C@@H](OP(=O)(O)OP(=O)(O)OC[C@H]2O[C@@H](n3ccc(=O)[nH]c3=O)[C@H](O)[C@@H]2O)O[C@H](CO)C[C@@H]1O`, the Vmax/Km in data set [2] amounted to 0.029 min⁻¹.

Consider `CCC(=O)N[C@H]1[C@@H](OP(=O)(O)OP(=O)(O)OC[C@H]2O[C@@H](n3ccc(=O)[nH]c3=O)[C@H](O)[C@@H]2O)O[C@H](CO)[C@@H](O)[C@@H]1O`, for which the Vmax/Km in data set [2] stood at 0.005 min⁻¹.

B1: Beta 1,3 N-acetylglucosaminyltransferase (Neisseria meningitidis), Q8KHG4 (protein)
chain: MQSLVSVLICAYNVEKYFAQSLAAVVNQTWRNLEILIVDDGSTDGTLAIAKDFQKRDSRIKILAQAQNSGLIPSLNIGLDELAKSGMGEYIARTDADDIAAPDWIEKIVGEMEKDRSIIAMGAWLEVLSEEKDGNRLARHHRHGKIWKKPTRHEDIADFFPFGNPIHNNTMIMRRSVIDGGLRYNTERDWAEDYQFWYDVSKLGRLAYYPEALVKYRLHANQVSSKYSIRQHEIAQGIQKTARNDFLQSMGFKTRFDSLEYRQIKAVAYELLEKHLPEEDFERARRFLYQCFKRTDTLPAGAWLDFAADGRMRRLFTLRQYFGILHRLLKNR
Regarding B1, the Km in data set [3] was determined as 1.32 mM; in data set [4], 3.05 mM; in data set [5], 3.28 mM; in data set [6] it was 21.1 mM. Moreover, the maximum rate (Vmax) is 0.343 mM/min in data set [3], 0.115 mM/min in data set [4], 0.097 mM/min in data set [5] and 0.11 mM/min in data set [6].
